An excerpt weighted towards active compounds, which were near 5.9% of everything screened.
IDH1 R132H inh: inhibitors of IDH1 R132H reductase, primary screen, biochemical, plate reader, single point; Isocitrate dehydrogenase [NADP] cytoplasmic (Homo sapiens), O75874; inhibition, % at 10 µM; 70,000 tested, 0.18% active; diaphorase/resazurin fluorescence, 60 min; AID 624101, 2012; in the data active = inhibition above about 34%;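 note: 0% = DMSO and 100% = no enzyme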
Target sequence (O75874 whole entry R132H): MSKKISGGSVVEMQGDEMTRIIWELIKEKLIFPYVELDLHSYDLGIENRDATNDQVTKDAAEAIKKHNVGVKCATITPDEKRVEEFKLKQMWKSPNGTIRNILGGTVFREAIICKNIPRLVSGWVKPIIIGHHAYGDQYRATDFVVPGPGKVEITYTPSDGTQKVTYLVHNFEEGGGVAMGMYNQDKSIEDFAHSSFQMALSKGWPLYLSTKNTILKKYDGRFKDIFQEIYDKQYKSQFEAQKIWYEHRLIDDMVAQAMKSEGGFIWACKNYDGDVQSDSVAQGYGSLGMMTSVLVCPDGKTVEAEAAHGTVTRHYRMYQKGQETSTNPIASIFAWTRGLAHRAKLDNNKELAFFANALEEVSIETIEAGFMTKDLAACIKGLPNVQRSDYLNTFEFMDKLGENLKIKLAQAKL
Pf Dd2 inh: P. falciparum Dd2 growth inhibitors, primary screen, SYBR Green fluorescence, single dose replicates. 72 h; hits give low values. activity change, % at 10 µM. 94,000 tested, 2.3% active. AID 1159554, 2015; in the data active = activity change below about -80%
T cruzi growth: T. cruzi intracellular proliferation inhibitors, primary screen, cell-based, beta-gal Tulahuen parasites, NIH3T3 host, luminescence; T. cruzi beta-gal in NIH3T3, GalScreen luminescence, 90 h; inhibition, % at 8.34 µM; 77,000 tested, 5.9% active;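 active = mean inhibition above about 93%, with at least 55% of replicates each passing it, limit read from the data, passing the limit was not always enough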
KDM4C inh: inhibitors of GASC-1 (KDM4C) histone demethylase, primary screen, biochemical, single concentration HTS; AID 720574, 2013; GST-KDM4C 2-372, H3K9me3 peptide, LANCE TR-FRET; 96,000 tested, 0.15% active; inhibition, % at 12.5 µM;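 active = mean replicate inhibition above about 25%, with at least 55% of replicates also reaching it, limit read from the data, passing the limit was not always enough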
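Test system: N-terminal GST-fused human GASC-1 (KDM4C) fragment, residues 2-372; quantity: GASC-1 enzyme at 10 nM final in reaction; dosing: single dose; schedule: 30 min demethylation and 1 h detection at room temperature; signal: LANCE TR-FRET, excitation 340 nm, emissions 618 and 671 nm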
The depositor's hits bear a star.

How did O=C(O)C[C@H]1C[C@H]2c3cc(NC(=O)Nc4ccc(F)cc4)ccc3O[C@H]2[C@@H](CO)O1 do in these assays?
IDH1 R132H inh: -2; Pf Dd2 inh: 22; T cruzi growth: -67; KDM4C inh: 0

What do the screens show for `C[C@H](CO)N1C[C@H](C)[C@@H](CN(C)CC2CC2)Oc2ccc(NC(=O)Nc3ccc4c(c3)OCO4)cc2CC1=O`?
IDH1 R132H inh: 1; Pf Dd2 inh: -83*; T cruzi growth: -38; KDM4C inh: 0

What do the screens show for `C[C@H]1CN([C@@H](C)CO)C(=O)c2c(c3ccccc3n2C)-c2ccccc2CO[C@@H]1CN(C)S(=O)(=O)c1ccc(F)cc1`?
Pf Dd2 inh: -91*; T cruzi growth: 83; KDM4C inh: -3

What do the screens show for `C[C@@H]1CN([C@@H](C)CO)C(=O)Cc2cc(NC(=O)CCCCCC(=O)Nc3ccccc3N)ccc2O[C@@H]1CN(C)S(=O)(=O)c1ccc(Cl)cc1`?
IDH1 R132H inh: 8; Pf Dd2 inh: -63; T cruzi growth: 57; KDM4C inh: 1

What do the screens show for `COc1ccc(-c2ccc3c(c2)[C@H]2[C@H](CCN2Cc2ccncc2)[C@@H](CO)N3)cc1`?
Pf Dd2 inh: -82*; KDM4C inh: 3

Results for O=C(C[C@H]1CC[C@H]2[C@@H](COC[C@H](O)CN2Cc2ccc(Oc3ccccc3)cc2)O1)N1CCOCC1 ?
Pf Dd2 inh: -25; T cruzi growth: 3; KDM4C inh: 3

What do the screens show for `O=C(C1CCCC1)N1C[C@@H]2[C@H](c3ccccc31)[C@@H](CO)N2C(=O)c1ccccc1`?
Pf Dd2 inh: 9; T cruzi growth: 36; KDM4C inh: 1

How did Cc1noc(C)c1S(=O)(=O)Nc1ccc2c(c1)C(=O)N([C@@H](C)CO)C[C@@H](C)[C@@H](CN(C)C(=O)Nc1cccc3ccccc13)OCCCC[C@H](C)O2 do in these assays?
Pf Dd2 inh: -87*; T cruzi growth: 73; KDM4C inh: 0

How did C[C@@H]1CCCCO[C@H](CN(C)Cc2ccc(C(F)(F)F)cc2)[C@H](C)CN([C@@H](C)CO)C(=O)c2cc(NC(=O)CCCN(C)C)ccc2O1 do in these assays?
IDH1 R132H inh: 2; Pf Dd2 inh: -89*; T cruzi growth: 66; KDM4C inh: 2

Results for Cc1ccc(S(=O)(=O)N[C@H]2CC[C@H](CCNC(=O)C3CCCCC3)O[C@H]2CO)cc1 ?
IDH1 R132H inh: 67*; Pf Dd2 inh: 5; T cruzi growth: 3; KDM4C inh: 72*

What do the screens show for `COc1ccc2c3c([nH]c2c1)[C@@H](CO)N(C(=O)Nc1ccc(F)cc1)CC31CN(Cc2cc(F)ccc2F)C1`?
Pf Dd2 inh: -87*; KDM4C inh: 4

Results for C[C@@H]1CN([C@@H](C)CO)C(=O)c2cc(NC(=O)Nc3ccccc3)ccc2O[C@@H]1CN(C)Cc1ccc(C(=O)Nc2ccccc2N)cc1 ?
Pf Dd2 inh: -83*; T cruzi growth: 48; KDM4C inh: -2

What do the screens show for `C[C@@H]1CN([C@H](C)CO)C(=O)c2cccc(NS(=O)(=O)c3ccccc3)c2O[C@H]1CN(C)Cc1ccc(-c2ccccc2)cc1`?
IDH1 R132H inh: 2; Pf Dd2 inh: -91*; T cruzi growth: -87; KDM4C inh: 1

How did COc1ccc(C#Cc2ccc3c(c2)O[C@@H](CN(C)C(=O)Nc2cccc(OC)c2)[C@@H](C)CN([C@H](C)CO)S3(=O)=O)cc1 do in these assays?
Pf Dd2 inh: -89*; T cruzi growth: 53; KDM4C inh: -9

What do the screens show for `C[C@@H]1CN([C@H](C)CO)C(=O)c2cccc(NC(=O)c3ccncc3)c2O[C@H]1CN(C)CC1CC1`?
IDH1 R132H inh: 1; Pf Dd2 inh: -12; T cruzi growth: 48; KDM4C inh: 1

What do the screens show for `C[C@@H]1CN([C@@H](C)CO)C(=O)c2cccc(NC(=O)c3nc4ccccc4s3)c2O[C@H]1CN(C)C(=O)Nc1ccc(C(F)(F)F)cc1`?
IDH1 R132H inh: 1; Pf Dd2 inh: -90*; T cruzi growth: 88; KDM4C inh: -1

Results for O=C(C[C@@H]1C=C[C@@H](NC(=O)Nc2ccc(C(F)(F)F)cc2)[C@H](CO)O1)NCc1ccccn1 ?
IDH1 R132H inh: 0; Pf Dd2 inh: -3; T cruzi growth: -19; KDM4C inh: 0

Source: PubChem BioAssay
